Measurements taken from ChEMBL document CHEMBL3792330, “Designed Glycopeptidomimetics Disrupt Protein-Protein Interactions Mediating Amyloid β-Peptide Aggregation and Restore Neuroblastoma Cell Viability” (J Med Chem, 2016).
Each block holds one molecule with its values, some of them ahead of it. Activity calls are given as the source filed them. The calls are words filed in the database; no cut-off is given here.

Tests used:
[1] = biological target: Amyloid-beta precursor protein (Homo sapiens) (UniProt P05067); assay: Inhibition of amyloid beta (1 to 42) (unknown origin) fibril formation assessed as extension of aggregation half life at compound/protein ratio of 10/1 after 42 hrs by ThT fluorescence assay relative to control
Chain of Amyloid-beta precursor protein (Homo sapiens) (P05067 whole entry, the tested form may be a part): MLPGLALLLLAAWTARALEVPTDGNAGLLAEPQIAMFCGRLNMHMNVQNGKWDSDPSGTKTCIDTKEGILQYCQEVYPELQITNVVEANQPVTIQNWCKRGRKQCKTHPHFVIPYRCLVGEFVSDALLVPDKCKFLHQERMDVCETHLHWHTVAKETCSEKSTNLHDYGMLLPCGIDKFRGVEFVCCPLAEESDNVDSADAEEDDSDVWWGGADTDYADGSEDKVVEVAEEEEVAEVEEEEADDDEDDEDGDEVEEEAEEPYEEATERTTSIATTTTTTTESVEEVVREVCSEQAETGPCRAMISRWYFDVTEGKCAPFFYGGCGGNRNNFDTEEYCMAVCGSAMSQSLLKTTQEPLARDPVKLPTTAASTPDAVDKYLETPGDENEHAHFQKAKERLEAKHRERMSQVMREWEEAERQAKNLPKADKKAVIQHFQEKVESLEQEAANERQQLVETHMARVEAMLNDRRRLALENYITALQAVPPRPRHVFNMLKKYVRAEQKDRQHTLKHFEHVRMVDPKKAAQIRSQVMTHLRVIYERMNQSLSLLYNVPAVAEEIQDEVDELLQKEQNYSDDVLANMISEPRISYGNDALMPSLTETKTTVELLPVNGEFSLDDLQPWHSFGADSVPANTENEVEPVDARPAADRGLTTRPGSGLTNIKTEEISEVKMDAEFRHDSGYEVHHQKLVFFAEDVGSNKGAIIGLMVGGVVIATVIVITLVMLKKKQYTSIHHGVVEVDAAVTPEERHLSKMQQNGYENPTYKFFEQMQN
Outline: (§1)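 Aβ1-42 (1 mM in 1% ammonia, diluted in buffer) added to a final 10 μM into 40 μM ThT in 10 mM Tris-HCl, 100 mM NaCl pH 7.4, with compound at 100, 50, 10 or 1 μM (0.5% DMSO), at room temperature. Ex/em 440/485 nm read for 42 h, in duplicate or triplicate, 2–4 runs. t1/2 and plateau F expressed relative to Aβ alone.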

[2] = biological target: Amyloid-beta precursor protein (Homo sapiens) (UniProt P05067); assay: Inhibition of amyloid beta (1 to 42) (unknown origin) fibril formation assessed as extension of aggregation half life at compound/protein ratio of 1/1 after 42 hrs by ThT fluorescence assay relative to control; design: Activity: scale not given: the % may be the effect or the level left; outline: as §1
[3] = biological target: Amyloid-beta precursor protein (Homo sapiens) (UniProt P05067); assay: Inhibition of amyloid beta (1 to 42) (unknown origin) fibril formation assessed as decrease in fluorescence plateau at compound/protein ratio of 10/1 after 42 hrs by ThT fluorescence assay relative to control; details: concentration not given here; outline: as §1
[4] = biological target: Amyloid-beta precursor protein (Homo sapiens) (UniProt P05067); assay: Inhibition of amyloid beta (1 to 42) (unknown origin) fibril formation assessed as decrease in fluorescence plateau at compound/protein ratio of 1/1 after 42 hrs by ThT fluorescence assay relative to control; details: concentration not given here; outline: as §1
[5] = biological target: Amyloid-beta precursor protein (Homo sapiens) (UniProt P05067); assay: Inhibition of amyloid beta (1 to 42) (unknown origin) fibril formation assessed as extension of aggregation half life at compound/protein ratio of 0.1/1 after 42 hrs by ThT fluorescence assay relative to control; design: Activity: scale not given: the % may be the effect or the level left; outline: as §1
[6] = biological target: Amyloid-beta precursor protein (Homo sapiens) (UniProt P05067); assay: Inhibition of amyloid beta (1 to 42) (unknown origin) fibril formation assessed as decrease in fluorescence plateau at compound/protein ratio of 0.1/1 after 42 hrs by ThT fluorescence assay relative to control; details: concentration not given here; outline: as §1
[7] = biological target: Amyloid-beta precursor protein (Homo sapiens) (UniProt P05067); assay: Inhibition of amyloid beta (1 to 42) (unknown origin) oligomerization assessed as formation of larger than dodecamers at compound/protein ratio of 1/1 at 12 hrs by capillary electrophoresis
Outline: (§2)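 Aβ1-42 pretreated in 0.16% NH4OH, lyophilized, then reconstituted at 100 μM in 20 mM phosphate pH 7.4 with 2.5% DMSO, compound/peptide 1/1. Species separated in fused silica capillary (50 μm ID) with 80 mM phosphate pH 7.4 background electrolyte, −20 kV, 25 °C. UV detection at 190 nm; profiles taken at 0 and 12 h.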

[8] = biological target: Amyloid-beta precursor protein (Homo sapiens) (UniProt P05067); assay: Inhibition of amyloid beta (1 to 42) (unknown origin) oligomerization assessed as remaining monomer level at compound/protein ratio of 1/1 after 12 hrs by capillary electrophoresis (reference value: 19%); outline: as §2
[9] = biological target: Amyloid-beta precursor protein (Homo sapiens) (UniProt P05067); assay: Binding affinity to synthetic 15N,13C-labelled recombinant amyloid beta (1 to 42) (unknown origin) at 0.4 mM after 2.5 weeks by saturation transfer difference method
Outline: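 1D 1H STD at 5 °C in 50 mM sodium phosphate pH 7.4 with 10% D2O. Cascade of 50 ms Gaussian pulses (B1 0.1 kHz, 3 s total) applied alternately on-resonance at −0.7 ppm and off-resonance at +30 ppm. 320 scans (50 min). Ligand at 0.4 mM.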

[10] = biological target: Amyloid-beta precursor protein (Homo sapiens) (UniProt P05067); assay: Binding affinity to synthetic 15N,13C-labelled recombinant amyloid beta (1 to 42) (unknown origin) assessed as negative nuclear overhauser effect at 0.4 mM after 2.5 weeks by 1D 1H water LOGSY method
Outline: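 WaterLOGSY at 5 °C in 50 mM sodium phosphate pH 7.4 with 10% D2O, synthetic Aβ1-42. Ligand at 0.4 mM. Selective water inversion with a 20 ms Gaussian pulse, 0.5 s mixing, 2 s recycle delay, 1200 scans (about 1 h), 500 MHz cryoprobe.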

[11] = biological target: Amyloid-beta precursor protein (Homo sapiens) (UniProt P05067); assay: Binding affinity to amyloid beta (1 to 42) (unknown origin) by SPR analysis
Outline: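 Aβ1-42 (0.05 μM in 10 mM sodium acetate pH 4.6) amine-coupled to an EDC/NHS-activated gold chip, then rinsed with 0.1% NH4OH to leave mainly monomer. Analytes in 150 mM PBS with 2% DMSO were injected at 12.5–200 μM for 1 min at 80 μL/min. DMSO solvent correction applied and the ethanolamine-blocked blank channel subtracted. Regeneration with 0.1% NH4OH.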

[12] = biological target: Amyloid-beta precursor protein (Homo sapiens) (UniProt P05067); assay: Binding affinity to synthetic 15N,13C-labelled recombinant amyloid beta (1 to 42) (unknown origin) assessed as negative nuclear overhauser effect at 0.4 mM after 2.5 weeks by 2D NOESY method
Outline: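 2D NOESY at 5 °C with 0.2 s mixing time. Synthetic Aβ1-42 in 50 mM sodium phosphate pH 7.4 with 10% D2O, ligand at 0.4 mM, recorded at 500 MHz.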

[13] = biological target: Amyloid-beta precursor protein (Homo sapiens) (UniProt P05067); assay: Inhibition of amyloid beta (1 to 42) (unknown origin) fibril formation after 42 hrs by ThT fluorescence assay; outline: as §1
[14] = biological target: Amyloid-beta precursor protein (Homo sapiens) (UniProt P05067); assay: Inhibition of amyloid beta (1 to 42) (unknown origin) aggregation after 42 hrs by uranyl acetate staining-based transmission electron microscopy
Outline: (§3)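 Samples prepared as for ThT: Aβ1-42 at 10 μM in 10 mM Tris-HCl, 100 mM NaCl pH 7.4, with or without compound at 10 or 100 μM. After 42 h, adsorbed 2 min onto carbon grids and negatively stained 45 s with 2% uranyl acetate. Imaged by TEM at 80 kV.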

[15] = biological target: Amyloid-beta precursor protein (Homo sapiens) (UniProt P05067); assay: Inhibition of amyloid beta (1 to 42) (unknown origin) aggregation assessed as scattered, short and scarce fiber formation at compound/protein ratio of 10/1 after 42 hrs by uranyl acetate staining-based transmission electron microscopy; outline: as §3
[16] = biological target: Amyloid-beta precursor protein (Homo sapiens) (UniProt P05067); assay: Inhibition of amyloid beta (1 to 42) (unknown origin) aggregation assessed as appearance of less dense fiber at compound/protein ratio of 1/1 after 42 hrs by uranyl acetate staining-based transmission electron microscopy; outline: as §3
[17] = biological target: Amyloid-beta precursor protein (Homo sapiens) (UniProt P05067); assay: Inhibition of amyloid beta (1 to 42) (unknown origin) aggregation assessed as appearance of glubular aggregation at compound/protein ratio of 1/1 after 42 hrs by transmission electron microscopy; outline: as §3
SH-SY5Y [18] = assay: Neuroprotective activity against amyloid beta (1 to 42)-induced toxicity in human SH-SY5Y cells assessed as cell viability at 0.25 to 5 uM after 24 hrs by MTS assay; format: functional, cell-based
Outline: (§4)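 Aβ1-42 at 50 μM in sterile PBS pre-incubated 24 h at room temperature with 1, 5, 10 or 50 μM compound, then diluted 1:10 (5 μM Aβ final) onto SH-SY5Y cells. Cells seeded at 20 000/well in low-serum Optimem, 37 °C, 5% CO2, 24 h. Exposure a further 24 h in quadruplicate. MTS viability or LDH release read; assays repeated twice.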

SH-SY5Y [19] = assay: Neuroprotective activity against amyloid beta (1 to 42)-induced membrane damage in human SH-SY5Y cells at 0.1 to 5 uM after 24 hrs by LDH assay; format: functional, cell-based; outline: as §4
Plasma = assay: Metabolic stability in 10% human plasma assessed as drug degradation at 1 uM after 24 hrs by HPLC analysis; format: ADME, cell-free
Outline: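 Compounds taken from 40 μM DMSO stock to 1 μM in 10% human plasma/90% sterile PBS, held 24 h at 37 °C. Analysed by C18 HPLC with a 0–80% gradient (A: 0.1% TFA in water; B: 0.05% TFA in acetonitrile).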

[20] = biological target: T1, Islet amyloid polypeptide (Homo sapiens) (UniProt P10997); assay: Inhibition of human IAPP fibril formation assessed as increase of aggregation half life at compound/protein ratio of 10/1 by ThT fluorescence assay
T1 sequence (whole entry): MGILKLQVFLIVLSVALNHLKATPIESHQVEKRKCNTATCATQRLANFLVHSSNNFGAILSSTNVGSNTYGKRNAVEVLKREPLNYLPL

[21] = biological target: T1, Islet amyloid polypeptide (Homo sapiens); assay: Inhibition of human IAPP fibril formation assessed as decrease in final fluorescence intensity at compound/protein ratio of 10/1 by ThT fluorescence assay
[22] = biological target: Amyloid-beta precursor protein (Homo sapiens) (UniProt P05067); assay: Inhibition of amyloid beta (1 to 42) (unknown origin) fibril formation at compound/protein ratio of 10/1, 1/1, 0.1/1 […] by ThT fluorescence assay
SH-SY5Y [23] = assay: Neuroprotective activity against amyloid beta (1 to 42)-induced toxicity in human SH-SY5Y cells assessed as reduction of cell death at 0.1 equiv after 24 hrs by MTS assay; format: functional; design: scale not given: the % may be the effect or the level left
Outline: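 SH-SY5Y cells seeded at 20 000/well in low-serum Optimem, 24 h at 37°C, 5% CO2. Aβ1-42 at 50 μM in sterile PBS pre-incubated 24 h at room temperature with 1, 5, 10 or 50 μM inhibitor, or without inhibitor. The mix was diluted 1:10 into Optimem (5 μM Aβ final) and added to cells in quadruplicate. After a further 24 h, viability was read by MTS. Assay run twice.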

inhibition [1]: Active | Activity [2]: 154% | inhibition [3]: 84% | inhibition [4]: 26%
Compound: COc1ccc(NC(C)=O)cc1C(=O)NNC(=O)[C@H](CCCCN)NC(=O)CCOC[C@H]1OC(OCCCNC(=O)[C@@H](NC(=O)[C@H](C)NC(=O)OC(C)(C)C)C(C)C)[C@H](O)[C@@H](O)[C@@H]1O (stereo not given in full)

inhibition [1]: Active | Activity [2]: 165% | Activity [5]: 129% | inhibition [3]: 90% | inhibition [4]: 34% | inhibition [6]: 16% | inhibition [7]: Active | Activity [8]: 52% | Activity [9]: Active | Activity [10]: Active | Activity [11]: Dose-dependent effect
Compound: COc1ccc(NC(C)=O)cc1C(=O)NNC(=O)[C@H](CCCCN)NC(=O)CCOC[C@H]1O[C@@H](OCCCNC(=O)[C@@H](NC(=O)[C@H](C)N)C(C)C)[C@H](O)[C@@H](O)[C@@H]1O
Activity [12]: Active

inhibition [13]: inactive | inhibition [14]: inactive
Compound: COc1ccc(NC(C)=O)cc1C(=O)NNC(=O)[C@H](CCCCNC(=O)OCc1ccccc1)NC(=O)CCOC[C@H]1OC(OCCCNC(=O)[C@@H](NC(=O)[C@H](C)N)C(C)C)[C@H](OCc2ccccc2)[C@@H](OCc2ccccc2)[C@@H]1OCc1ccccc1 (mixture of isomers)

Compound: COc1ccc(NC(C)=O)cc1C(=O)NNC(=O)[C@H](CCCCN)NC(=O)CCOC[C@H]1OC(OCCCNC(=O)[C@@H](NC(=O)[C@H](C)N)C(C)C)[C@H](O)[C@@H](O)[C@@H]1O (mixture of isomers)
inhibition [1]: Active | Activity [2]: 148% | inhibition [5]: inactive | inhibition [3]: 87% | inhibition [4]: 29% | inhibition [6]: 23% | inhibition [15]: Active | inhibition [16]: Active | inhibition [17]: Active | Activity [11]: Dose-dependent effect | Activity (SH-SY5Y [18]): Active | Activity (SH-SY5Y [19]): Active | Stability (Plasma): Stable | inhibition [20]: inactive | inhibition [21]: inactive | inhibition [22]: Active | Activity (SH-SY5Y [23]): 75%
